# Data reported in ChEMBL document CHEMBL4411315, “Discovery of Novel Dual Histone Deacetylase and Mammalian Target of Rapamycin Target Inhibitors as a Promising Strategy for Cancer Therapy” (J Med Chem, 2019).
# Legend:
# [1] = system: MM1.S; assay: Induction of apoptosis in human MM1S cells assessed as viable cells at 160 nM after 48 hrs by Annexin V-FITC/propidium iodide staining-based flow cytometric analysis (reference value: 98.9%); assay type: functional; conditions: read-out: Activity
# [2] = system: MM1.S; assay: Antitumor activity against human MM1S cells xenografted in NOD/SCID mouse assessed as tumor growth inhibition at 10 mg/kg, iv administered every 2 days for 5 days and measured every 2 days post last dose by caliper method relative to control; assay type: functional; conditions: read-out: TGI
# How it was run: (§1)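 MM1S xenografts were made with 10^7 cells in 100 μL serum-free RPMI 1640, injected s.c. into the right flank of female NOD/SCID mice aged 5-6 weeks. Mice were randomized at 100-200 mm3, 6 per group. Dosing was i.v. every 2 days in saline with 2.5% DMSO and 10% cyclodextrin at pH 9. Tumours were measured by caliper every 2 days (volume = length × width² × 0.5) and weighed at the end.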
# [3] = system: MV4-11; assay: Antiproliferative activity against human MV4-11 cells after 72 hrs by MTT assay; assay type: functional, cell-based; conditions: MV4-11, 72 h
# [4] = system: MM1.S; assay: Cell cycle arrest in human MM1S cells assessed as accumulation at G2/M phase at 10 nM after 24 hrs by propidium iodide/RNase staining-based FACS analysis (reference value: 26.29%); assay type: functional
# [5] = molecular target: Histone deacetylase 3 (Homo sapiens, UniProt O15379); assay: Inhibition of recombinant full length HDAC3 (unknown origin) using Ac-peptide-AMC as substrate preincubated for 15 mins followed by substrate addition and measured after 1 hr by fluorescence assay
# Chain of Histone deacetylase 3 (O15379 whole entry): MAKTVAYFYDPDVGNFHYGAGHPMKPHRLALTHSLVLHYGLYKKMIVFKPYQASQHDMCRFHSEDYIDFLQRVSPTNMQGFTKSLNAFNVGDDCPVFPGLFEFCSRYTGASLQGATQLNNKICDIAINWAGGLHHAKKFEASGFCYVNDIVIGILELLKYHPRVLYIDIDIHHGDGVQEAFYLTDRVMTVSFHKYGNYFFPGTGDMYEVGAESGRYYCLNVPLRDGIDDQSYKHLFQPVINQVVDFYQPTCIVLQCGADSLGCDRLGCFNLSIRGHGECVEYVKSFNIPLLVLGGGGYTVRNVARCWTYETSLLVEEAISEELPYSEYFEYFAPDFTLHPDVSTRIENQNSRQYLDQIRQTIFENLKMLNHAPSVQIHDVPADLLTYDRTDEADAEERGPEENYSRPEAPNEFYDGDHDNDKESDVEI
# [6] = system: MV4-11; assay: Induction of apoptosis in human MV4-11 cells assessed as viable cells at 40 nM after 48 hrs by Annexin V-FITC/propidium iodide staining-based flow cytometric analysis (reference value: 84.1%); assay type: functional; conditions: MV4-11, 48 h, read-out: Activity
# [7] = molecular target: Histone deacetylase 4 (Homo sapiens, UniProt P56524); assay: Inhibition of recombinant full length human HDAC4 expressed in baculovirus infected sf9 cells using Ac-peptide-AMC as substrate preincubated for 15 mins followed by substrate addition and measured after 1 hr by fluorescence assay
# Chain of Histone deacetylase 4 (P56524 whole entry): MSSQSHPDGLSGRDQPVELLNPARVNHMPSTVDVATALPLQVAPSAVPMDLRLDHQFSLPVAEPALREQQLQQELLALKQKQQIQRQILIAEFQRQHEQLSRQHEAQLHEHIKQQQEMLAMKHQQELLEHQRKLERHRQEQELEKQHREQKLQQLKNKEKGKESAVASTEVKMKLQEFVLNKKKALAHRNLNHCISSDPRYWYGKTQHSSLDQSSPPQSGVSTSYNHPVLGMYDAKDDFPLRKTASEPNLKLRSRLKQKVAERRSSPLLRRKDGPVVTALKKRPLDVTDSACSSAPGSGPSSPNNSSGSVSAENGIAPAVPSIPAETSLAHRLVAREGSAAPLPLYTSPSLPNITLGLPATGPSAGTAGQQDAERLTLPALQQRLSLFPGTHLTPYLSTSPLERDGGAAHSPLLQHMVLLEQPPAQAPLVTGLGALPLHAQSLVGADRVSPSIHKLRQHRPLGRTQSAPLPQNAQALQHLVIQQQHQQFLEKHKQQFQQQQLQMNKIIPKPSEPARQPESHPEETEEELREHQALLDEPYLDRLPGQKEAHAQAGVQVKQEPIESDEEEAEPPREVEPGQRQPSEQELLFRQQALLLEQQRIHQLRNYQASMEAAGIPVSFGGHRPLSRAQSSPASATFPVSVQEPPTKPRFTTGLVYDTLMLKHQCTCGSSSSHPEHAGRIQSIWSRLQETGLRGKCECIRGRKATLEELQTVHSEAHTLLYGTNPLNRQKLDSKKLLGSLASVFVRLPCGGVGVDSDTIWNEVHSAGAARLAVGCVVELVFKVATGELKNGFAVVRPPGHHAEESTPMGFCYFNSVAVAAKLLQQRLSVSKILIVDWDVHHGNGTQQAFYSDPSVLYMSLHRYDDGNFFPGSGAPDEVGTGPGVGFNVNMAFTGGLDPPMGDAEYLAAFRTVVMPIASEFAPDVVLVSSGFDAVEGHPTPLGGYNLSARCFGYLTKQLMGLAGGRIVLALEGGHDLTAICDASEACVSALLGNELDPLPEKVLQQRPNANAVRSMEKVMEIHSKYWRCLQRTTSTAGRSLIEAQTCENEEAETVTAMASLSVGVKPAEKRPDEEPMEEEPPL
# [8] = system: MV4-11; assay: Cell cycle arrest in human MV4-11 cells assessed as accumulation at G2/M phase at 1.25 nM after 24 hrs by propidium iodide/RNase staining-based FACS analysis (reference value: 18.79%); assay type: functional
# [9] = molecular target: Protein deacetylase HDAC6 (Homo sapiens, UniProt Q9UBN7); assay: Inhibition of recombinant full length HDAC6 (unknown origin) using Ac-peptide-AMC as substrate preincubated for 15 mins followed by substrate addition and measured after 1 hr by fluorescence assay
# Chain of Protein deacetylase HDAC6 (Q9UBN7 whole entry): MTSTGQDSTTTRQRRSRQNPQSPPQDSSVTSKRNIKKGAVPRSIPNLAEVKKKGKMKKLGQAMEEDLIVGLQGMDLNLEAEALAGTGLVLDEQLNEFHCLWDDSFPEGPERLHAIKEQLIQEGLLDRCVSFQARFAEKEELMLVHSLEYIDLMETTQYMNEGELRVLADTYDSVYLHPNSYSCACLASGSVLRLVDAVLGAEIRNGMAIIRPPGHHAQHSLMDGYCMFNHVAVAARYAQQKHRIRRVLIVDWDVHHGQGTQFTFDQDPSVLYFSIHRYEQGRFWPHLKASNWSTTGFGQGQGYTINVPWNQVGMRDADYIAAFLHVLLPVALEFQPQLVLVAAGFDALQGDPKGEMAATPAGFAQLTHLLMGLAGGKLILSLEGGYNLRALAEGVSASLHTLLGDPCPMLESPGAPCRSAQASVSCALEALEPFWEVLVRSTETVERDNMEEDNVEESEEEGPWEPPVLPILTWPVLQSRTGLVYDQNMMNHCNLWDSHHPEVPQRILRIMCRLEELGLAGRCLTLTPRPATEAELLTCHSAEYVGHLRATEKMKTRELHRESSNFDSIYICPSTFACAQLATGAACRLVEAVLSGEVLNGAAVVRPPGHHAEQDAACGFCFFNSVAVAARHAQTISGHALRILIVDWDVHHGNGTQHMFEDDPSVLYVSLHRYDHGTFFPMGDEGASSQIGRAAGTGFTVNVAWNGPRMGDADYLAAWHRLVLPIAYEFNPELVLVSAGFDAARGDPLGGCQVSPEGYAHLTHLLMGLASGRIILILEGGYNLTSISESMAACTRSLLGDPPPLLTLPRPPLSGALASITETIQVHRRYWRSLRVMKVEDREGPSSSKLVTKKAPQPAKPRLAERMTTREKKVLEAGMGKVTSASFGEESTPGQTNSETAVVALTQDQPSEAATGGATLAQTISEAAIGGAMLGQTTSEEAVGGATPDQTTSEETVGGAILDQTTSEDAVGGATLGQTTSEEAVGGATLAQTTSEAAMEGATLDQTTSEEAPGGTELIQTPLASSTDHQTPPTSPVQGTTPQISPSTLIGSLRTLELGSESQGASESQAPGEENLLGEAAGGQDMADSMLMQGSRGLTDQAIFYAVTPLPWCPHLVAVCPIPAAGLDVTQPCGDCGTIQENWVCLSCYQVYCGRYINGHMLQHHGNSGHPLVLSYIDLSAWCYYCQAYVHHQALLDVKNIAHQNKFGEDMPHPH
# [10] = system: MV4-11; assay: Cell cycle arrest in human MV4-11 cells assessed as accumulation at G0/G1 phase at 10 nM after 24 hrs by propidium iodide/RNase staining-based FACS analysis (reference value: 44.79%); assay type: functional
# [11] = system: MM1.S; assay: Cell cycle arrest in human MM1S cells assessed as accumulation at G0/G1 phase at 5 nM after 24 hrs by propidium iodide/RNase staining-based FACS analysis (reference value: 49.22%); assay type: functional
# [12] = system: OCI-AML-3; assay: Antiproliferative activity against human OCI-AML3 cells after 72 hrs by MTT assay; assay type: functional, cell-based; conditions: OCI-AML-3, 72 h
# [13] = system: MV4-11; assay: Induction of apoptosis in human MV4-11 cells assessed as viable cells at 320 nM after 48 hrs by Annexin V-FITC/propidium iodide staining-based flow cytometric analysis (reference value: 84.1%); assay type: functional; conditions: MV4-11, 48 h, read-out: Activity
# [14] = system: MV4-11; assay: Cell cycle arrest in human MV4-11 cells assessed as accumulation at G2/M phase at 10 nM after 24 hrs by propidium iodide/RNase staining-based FACS analysis (reference value: 18.79%); assay type: functional
# [15] = Toxicity against NOD/SCID mouse xenografted with human MV4-11 cells assessed as effect on body weight at 10 mg/kg, iv administered every 2 days for 6 days; assay type: organism-based; conditions: in vivo
# How it was run: (§2)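 MV4-11 cells (10^7 in 100 μL serum-free IMDM) were injected s.c. into the right flank of female NOD/SCID mice aged 5-6 weeks. Groups of 6 were randomised at 100-200 mm3. Dosing was i.v. every 2 days in physiological saline containing 2.5% DMSO and 10% cyclodextrin, pH 9. Tumours were measured by caliper every 2 days. Survivors were counted.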
# [16] = Toxicity against NOD/SCID mouse xenografted with human MV4-11 cells assessed as mouse survival at 10 mg/kg, iv administered every 2 days for 6 days; assay type: organism-based; conditions: in vivo; how it was run: as §2
# [17] = molecular target: PI3-kinase p110-alpha/p85-alpha (Homo sapiens) (UniProt P27986+P42336); assay: Inhibition of recombinant human full length N-terminal His-tagged/untagged p110alpha/p85alpha expressed in baculovirus expression system at 100 nM using PIP2 as substrate after 1 hr by Kinase-Glo reagent-based assay relative to control
# How it was run: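 PI3Kα (p110α/p85α) incubated with PIP2 substrate and ATP in kinase buffer for 1 h at room temperature. Kinase-Glo reagent was then added for 15 min before luminescence read-out. Inhibition rate at 100 or 1000 nM is the mean of at least two experiments.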
# [18] = system: MM1.S; assay: Induction of apoptosis in human MM1S cells assessed as early apoptotic cells at 160 nM after 48 hrs by Annexin V-FITC/propidium iodide staining-based flow cytometric analysis (reference value: 0.38%); assay type: functional
# [19] = system: MM1.S; assay: Antitumor activity against human MM1S cells xenografted in NOD/SCID mouse assessed as tumor growth inhibition at 20 mg/kg, iv administered every 2 days for 5 days and measured every 2 days post last dose by caliper method relative to control; assay type: functional; conditions: read-out: TGI; how it was run: as §1
# [20] = system: MM1.S; assay: Antiproliferative activity against human MM1S cells after 72 hrs by MTT assay; assay type: functional, cell-based
# [21] = molecular target: Histone deacetylase 7 (Homo sapiens, UniProt Q8WUI4); assay: Inhibition of recombinant full length N-terminal GST-tagged human HDAC7 expressed in baculovirus expression system using Ac-peptide-AMC as substrate preincubated for 15 mins followed by substrate addition and measured after 1 hr by fluorescence assay
# Chain of Histone deacetylase 7 (Q8WUI4 whole entry): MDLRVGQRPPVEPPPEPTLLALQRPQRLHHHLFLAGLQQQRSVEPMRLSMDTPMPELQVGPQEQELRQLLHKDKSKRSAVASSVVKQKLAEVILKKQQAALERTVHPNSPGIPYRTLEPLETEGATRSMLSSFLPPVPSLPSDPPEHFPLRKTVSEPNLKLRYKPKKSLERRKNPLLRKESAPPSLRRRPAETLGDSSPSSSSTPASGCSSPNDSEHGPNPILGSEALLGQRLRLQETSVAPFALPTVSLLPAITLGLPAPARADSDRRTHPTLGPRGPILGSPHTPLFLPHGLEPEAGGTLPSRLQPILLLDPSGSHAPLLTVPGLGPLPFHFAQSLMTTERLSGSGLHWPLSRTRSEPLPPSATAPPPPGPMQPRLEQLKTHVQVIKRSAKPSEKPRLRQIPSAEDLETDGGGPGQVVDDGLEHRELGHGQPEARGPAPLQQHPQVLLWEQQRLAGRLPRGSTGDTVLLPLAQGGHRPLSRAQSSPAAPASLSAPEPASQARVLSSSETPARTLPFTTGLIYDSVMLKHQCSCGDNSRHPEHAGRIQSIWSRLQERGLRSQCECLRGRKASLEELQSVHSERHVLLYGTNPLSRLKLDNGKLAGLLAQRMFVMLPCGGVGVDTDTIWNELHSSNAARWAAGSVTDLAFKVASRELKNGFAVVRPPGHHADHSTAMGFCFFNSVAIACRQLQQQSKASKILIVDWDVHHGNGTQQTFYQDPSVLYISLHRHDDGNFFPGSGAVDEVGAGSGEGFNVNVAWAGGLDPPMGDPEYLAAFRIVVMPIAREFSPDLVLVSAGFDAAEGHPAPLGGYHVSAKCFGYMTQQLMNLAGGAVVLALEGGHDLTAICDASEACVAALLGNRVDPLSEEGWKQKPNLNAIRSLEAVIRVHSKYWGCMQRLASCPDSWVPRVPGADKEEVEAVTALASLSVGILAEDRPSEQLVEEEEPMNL
# [22] = system: MM1.S; assay: Induction of apoptosis in human MM1S cells assessed as early apoptotic cells at 40 nM after 48 hrs by Annexin V-FITC/propidium iodide staining-based flow cytometric analysis (reference value: 0.38%); assay type: functional
# [23] = system: MM1.S; assay: Cell cycle arrest in human MM1S cells assessed as accumulation at G2/M phase at 5 nM after 24 hrs by propidium iodide/RNase staining-based FACS analysis (reference value: 26.29%); assay type: functional
# [24] = system: MV4-11; assay: Induction of apoptosis in human MV4-11 cells assessed as necrotic cells at 80 nM after 48 hrs by Annexin V-FITC/propidium iodide staining-based flow cytometric analysis (reference value: 0.17%); assay type: functional
# [25] = molecular target: Histone deacetylase 11 (Homo sapiens, UniProt Q96DB2); assay: Inhibition of recombinant full length N-terminal GST-tagged human HDAC11 expressed in baculovirus expression system using Ac-peptide-AMC as substrate preincubated for 15 mins followed by substrate addition and measured after 1 hr by fluorescence assay
# Chain of Histone deacetylase 11 (Q96DB2 whole entry): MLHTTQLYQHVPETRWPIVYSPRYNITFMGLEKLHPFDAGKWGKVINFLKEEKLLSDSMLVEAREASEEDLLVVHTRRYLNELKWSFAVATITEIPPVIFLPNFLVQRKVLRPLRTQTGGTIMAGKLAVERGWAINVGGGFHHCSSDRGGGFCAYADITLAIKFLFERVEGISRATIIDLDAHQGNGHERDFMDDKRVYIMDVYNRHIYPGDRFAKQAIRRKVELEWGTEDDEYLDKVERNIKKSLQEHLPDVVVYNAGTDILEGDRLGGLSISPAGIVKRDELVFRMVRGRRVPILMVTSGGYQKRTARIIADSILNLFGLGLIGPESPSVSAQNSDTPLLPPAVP
# [26] = molecular target: Histone deacetylase 9 (Homo sapiens, UniProt Q9UKV0); assay: Inhibition of recombinant full length C-terminal His-tagged human HDAC9 expressed in baculovirus expression system using Ac-peptide-AMC as substrate preincubated for 15 mins followed by substrate addition and measured after 1 hr by fluorescence assay
# Chain of Histone deacetylase 9 (Q9UKV0 whole entry): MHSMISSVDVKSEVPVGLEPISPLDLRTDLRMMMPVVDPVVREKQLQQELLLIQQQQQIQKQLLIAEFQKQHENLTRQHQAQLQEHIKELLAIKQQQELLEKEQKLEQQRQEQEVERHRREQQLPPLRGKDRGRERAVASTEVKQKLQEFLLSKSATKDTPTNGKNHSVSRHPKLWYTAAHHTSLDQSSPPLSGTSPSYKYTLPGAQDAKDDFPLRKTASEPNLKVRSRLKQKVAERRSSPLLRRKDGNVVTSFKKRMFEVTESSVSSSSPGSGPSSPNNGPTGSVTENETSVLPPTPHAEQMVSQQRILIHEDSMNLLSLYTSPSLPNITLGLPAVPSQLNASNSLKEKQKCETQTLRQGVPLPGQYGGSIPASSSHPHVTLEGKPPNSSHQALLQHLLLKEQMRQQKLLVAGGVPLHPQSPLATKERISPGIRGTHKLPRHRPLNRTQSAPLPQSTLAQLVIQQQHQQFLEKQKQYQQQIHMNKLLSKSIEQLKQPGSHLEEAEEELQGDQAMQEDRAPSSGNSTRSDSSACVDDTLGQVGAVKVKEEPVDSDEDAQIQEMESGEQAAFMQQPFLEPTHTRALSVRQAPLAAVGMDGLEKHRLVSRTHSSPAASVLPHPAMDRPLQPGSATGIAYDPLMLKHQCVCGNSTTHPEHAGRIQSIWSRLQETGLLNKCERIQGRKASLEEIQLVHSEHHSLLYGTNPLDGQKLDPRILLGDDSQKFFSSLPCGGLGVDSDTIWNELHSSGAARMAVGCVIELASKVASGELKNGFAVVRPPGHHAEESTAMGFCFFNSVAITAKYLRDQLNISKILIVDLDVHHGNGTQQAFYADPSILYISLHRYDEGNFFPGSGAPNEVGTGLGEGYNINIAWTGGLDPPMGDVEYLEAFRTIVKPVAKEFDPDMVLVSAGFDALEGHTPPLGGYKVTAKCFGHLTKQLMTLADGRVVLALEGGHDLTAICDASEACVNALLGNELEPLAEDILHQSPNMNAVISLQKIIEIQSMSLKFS
structure (smiles),measurement,setting,value
C[C@@H]1CN(C(=O)Nc2ccc(-c3nc(N4CCOCC4)c4cnn(CCCCCCC(=O)NO)c4n3)cc2)CCO1,viability at 0.16 µM,[1],13.8%
same,inhibition in vivo at 10 mg/kg,[2],48.1%
same,IC50,[3],4.05 nM
same,Activity,[4],20.43%
same,IC50,[5],1.47 nM
same,viability at 0.04 µM,[6],2.99%
same,IC50,[7],> 1000 nM
same,Activity,[8],18.99%
same,IC50,[9],1.8 nM
same,Activity,[10],65.4%
same,Activity,[11],57.95%
same,IC50,[12],9.98 nM
same,viability at 0.32 µM,[13],2.57%
same,Activity,[14],11.11%
same,Activity,[15],Non-Toxic
same,Activity,[16],Non-Toxic
same,inhibition,[17],28.3%
same,Activity,[18],19.6%
same,inhibition in vivo at 20 mg/kg,[19],72.5%
same,IC50,[20],7.3 nM
same,IC50,[21],> 1000 nM
same,Activity,[22],4.81%
same,Activity,[23],24.4%
same,Activity,[24],1.86%
same,IC50,[25],> 1000 nM
same,IC50,[26],> 1000 nM
